The target in data set [1] is T1, Proto-oncogene tyrosine-protein kinase Src (Homo sapiens, UniProt P12931). The experiment in a line: Inhibition of GST-fussed c-SRC after 30 mins.
Data set [2] concerns SK-OV-3. The experiment in a line: Cellular uptake in c-SRC expressing human SKOV3 cells. The format is ADME, cell-based.
Data set [3] relates to MDA-MB-361. In words: Cellular uptake in c-SRC expressing human MDA-MB-361 cells. The format is ADME, cell-based.
In data set [4] the test system is HT-29. In words: Cellular uptake in c-SRC expressing human HT-29 cells. The format is ADME, cell-based.
Data set [5] deals with T1, Proto-oncogene tyrosine-protein kinase Src. The experiment in a line: Inhibition of GST-fussed c-SRC up to 250 uM after 30 mins. The method in brief: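 Src kinase enzyme inhibition was assessed at concentrations up to 250 μM.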
In data set [6] the test system is SK-OV-3. In words: Cytotoxicity against c-SRC expressing human SKOV3 cells assessed as inhibition of cell proliferation at 50 uM after 72 hrs relative to control. The format is functional. The settings on record: SK-OV-3, 72 h. The method in brief: (§1)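 Proliferation of SK-Ov-3, MDA-MB-361 and HT-29 cells was measured after 72 h exposure at 50 μM. Growth is expressed as a percentage of the DMSO vehicle control, set at 100%, with no compound. All experiments were run in triplicate.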

Data set [7] relates to MDA-MB-361. In words: Cytotoxicity against c-SRC expressing human MDA-MB-361 cells assessed as inhibition of cell proliferation at 50 uM after 72 hrs relative to control. Format: functional. The settings on record: MDA-MB-361, 72 h. The procedure, abridged:
as §1

The subject of data set [8] is HT-29. In words: Cytotoxicity against c-SRC expressing human HT-29 cells assessed as inhibition of cell proliferation at 50 uM after 72 hrs relative to control. The format is functional. The settings on record: HT-29, 72 h. The procedure, abridged:
as §1

The source of these data is ChEMBL document CHEMBL1681674, “Synthesis of 3-phenylpyrazolopyrimidine-1,2,3-triazole conjugates and evaluation of their Src kinase inhibitory and anticancer activities” (Bioorg Med Chem Lett, 2011).

Some results are limits rather than exact numbers.

T1 sequence (P12931 2-536 limits assumed): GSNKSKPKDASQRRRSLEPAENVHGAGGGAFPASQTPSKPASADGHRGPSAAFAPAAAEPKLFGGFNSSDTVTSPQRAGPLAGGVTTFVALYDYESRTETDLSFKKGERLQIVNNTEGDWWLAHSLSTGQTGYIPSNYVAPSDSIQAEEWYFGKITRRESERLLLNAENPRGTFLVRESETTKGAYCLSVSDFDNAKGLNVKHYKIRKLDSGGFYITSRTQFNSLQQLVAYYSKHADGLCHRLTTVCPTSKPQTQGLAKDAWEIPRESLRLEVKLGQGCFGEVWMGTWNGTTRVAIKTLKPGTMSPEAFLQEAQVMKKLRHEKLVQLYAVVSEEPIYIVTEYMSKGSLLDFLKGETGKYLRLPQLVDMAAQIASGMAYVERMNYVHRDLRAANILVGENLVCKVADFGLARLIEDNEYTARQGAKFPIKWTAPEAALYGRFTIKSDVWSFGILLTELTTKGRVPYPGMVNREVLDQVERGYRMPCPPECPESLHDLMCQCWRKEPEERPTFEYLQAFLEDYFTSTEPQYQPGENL

In the case of `CCOC(=O)Cn1cc(Cn2nc(-c3ccccc3)c3c(N)ncnc32)nn1`, in data set [1], the IC50 (usually the midpoint of a concentration-inhibition curve) came to 12.7 µM.

In data set [1], `Nc1ncnc2c1c(-c1ccccc1)nn2Cc1cn(CC(=O)Nc2ccc(F)cc2)nn1` registered a half-inhibitory concentration (IC50) of 16.4 µM.

In data set [1], `CCCCCCc1cn(CCn2nc(-c3ccccc3)c3c(N)ncnc32)nn1` came in with a 50% inhibitory concentration (IC50) of 5.6 µM. For the same molecule, the Drug uptake result in the data set with SK-OV-3 [2], in the data set on MDA-MB-361 [3] and in the data set with HT-29 [4] was “Active” throughout.

On to `CCCCCCCc1cn(CCn2nc(-c3ccccc3)c3c(N)ncnc32)nn1`, for which the IC50 in data set [1] is greater than 75 µM.

`Nc1ncnc2c1c(-c1ccccc1)nn2Cc1cn(CC(=O)Nc2ccc(Cl)cc2)nn1`: the IC50 in data set [1] is greater than 75 µM.

`CCCCc1cn(CCn2nc(-c3ccccc3)c3c(N)ncnc32)nn1`: in data set [1], the half-maximal inhibitory concentration (IC50) is greater than 75 µM.

Turning to `CC(=O)c1ccc(-c2cn(CCn3nc(-c4ccccc4)c4c(N)ncnc43)nn2)cc1`, the half-maximal inhibitory concentration (IC50) in data set [1] was greater than 75 µM.

In the case of `Nc1ncnc2c1c(-c1ccccc1)nn2Cc1cn(CC(=O)CCCO)nn1`, 9.1 µM corresponded to half-maximal inhibition in data set [1] (IC50). That is a single-digit micromolar value.

For the molecule `Nc1ncnc2c1c(-c1ccccc1)nn2Cc1cn(CC(=O)c2ccccc2)nn1`, in data set [1], the IC50 is greater than 75 µM.

Regarding `Nc1ncnc2c1c(-c1ccccc1)nn2Cc1cn(CC(=O)c2ccc(Cl)cc2)nn1`, the 50% inhibitory concentration (IC50) in data set [1] is greater than 75 µM.

The molecule `[N-]=[N+]=NCCn1nc(-c2ccccc2)c2c(N)ncnc21` registered an IC50 in data set [1] of 6.2 µM. This lies in the single-digit micromolar range.

As to `Cc1ccc(C(=O)Cn2cc(Cn3nc(-c4ccccc4)c4c(N)ncnc43)nn2)cc1`, the 50% inhibitory concentration (IC50) in data set [1] is greater than 75 µM.

The molecule `CCCCCCCCCCc1cn(CCn2nc(-c3ccccc3)c3c(N)ncnc32)nn1` registered an IC50 in data set [1] greater than 75 µM.

On to `Nc1ncnc2c1c(-c1ccccc1)nn2Cc1cn(CC(=O)CCc2cccc3ccccc23)nn1`, for which, in data set [5], the inhibition (in general, the share of the control response that was lost under treatment) was less than 10%. The inhibition at 50 µM in the data set on SK-OV-3 [6] was 48%.

As to `Nc1ncnc2c1c(-c1ccccc1)nn2CCn1cc(-c2ccc(F)cc2)nn1`, half-maximal inhibition in data set [1] (IC50) required 29.6 µM. The inhibition at 50 µM in the data set on MDA-MB-361 [7] was 49%.

As to `Nc1ncnc2c1c(-c1ccccc1)nn2Cc1cn(CC(=O)c2cccs2)nn1`, in data set [1], the half-inhibitory concentration (IC50) is greater than 75 µM.

Molecule `Nc1ncnc2c1c(-c1ccccc1)nn2Cc1cn(CC(=O)Nc2ccccc2)nn1` gave an IC50 in data set [1] of 23.1 µM. Moreover, in the data set on MDA-MB-361 [7], the inhibition at 50 µM was determined as 51%.

As for `Nc1ncnc2c1c(-c1ccccc1)nn2CCn1cc(Cc2ccccc2)nn1`, the inhibition in data set [5] was less than 10%.

In data set [1], `COc1ccc(-c2cn(CCn3nc(-c4ccccc4)c4c(N)ncnc43)nn2)cc1` yielded an IC50 of 17.4 µM. Besides, the inhibition at 50 µM came out at 58% in the data set with SK-OV-3 [6] and 73% with HT-29 [8].

For the molecule `Nc1ncnc2c1c(-c1ccccc1)nn2CCn1cc(CCCCl)nn1`, in data set [5], the inhibition is less than 10%. For the same molecule, in the data set with HT-29 [8], the inhibition at 50 µM came to 57%.
